From PubChem
Rows were chosen to be rich in hits. Some 1.5% of all compounds tested hit in one or more screens of this group.
Keap1 Nrf2 FP: inhibitors of human Keap1-Nrf2 protein-protein interaction | Q14145 | Keap1 Kelch-Nrf2 peptide fluorescence polarization, 1536-well | inhibition, % at 9.4 µM | 340,000 tested, 0.15% active | AID 504523; in the data active means inhibition above about 12%;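 further: human Keap1 Kelch domain with fluorescein labeled Nrf2 9mer peptide probe; 0% = neutral control wells and 100% = peptide positive control; higher means more block of Keap1 binding to Nrf2 peptide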
Target sequence (Q14145 whole entry, looked up, the tested form may be a part): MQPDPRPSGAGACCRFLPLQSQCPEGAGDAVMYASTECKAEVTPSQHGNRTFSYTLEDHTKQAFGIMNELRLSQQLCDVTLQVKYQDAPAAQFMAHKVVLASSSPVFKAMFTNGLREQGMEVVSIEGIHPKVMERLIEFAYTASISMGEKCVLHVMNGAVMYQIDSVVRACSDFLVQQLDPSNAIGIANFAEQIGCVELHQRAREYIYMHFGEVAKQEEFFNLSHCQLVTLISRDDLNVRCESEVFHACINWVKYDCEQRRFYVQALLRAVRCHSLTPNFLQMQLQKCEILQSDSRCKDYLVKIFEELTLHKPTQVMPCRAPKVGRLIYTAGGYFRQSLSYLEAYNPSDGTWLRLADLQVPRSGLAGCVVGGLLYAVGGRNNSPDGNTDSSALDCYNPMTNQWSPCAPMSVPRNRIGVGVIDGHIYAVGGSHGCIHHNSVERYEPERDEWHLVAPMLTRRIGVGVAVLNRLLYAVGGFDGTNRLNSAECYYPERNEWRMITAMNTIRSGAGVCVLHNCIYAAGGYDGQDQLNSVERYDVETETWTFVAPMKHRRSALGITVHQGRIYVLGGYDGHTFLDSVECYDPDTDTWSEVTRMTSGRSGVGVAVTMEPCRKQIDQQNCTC
LANA-H2B inh: blocks KSHV LANA binding to histone H2A/H2B; cell-free LANA-H2A/H2B peptide, fluorescence polarization; inhibition, % (no concentration beside the values); 320,000 tested, 0.6% active; AID 2629; in the data active means inhibition mostly above about 10%, no sharp cut-off; inactive means mostly below about 6.7%
C-LANA FP: blocks KSHV LANA C-terminal domain binding to DNA; inhibition, % at 9 µM; MBP-C-LANA/FAM-LBS DNA binding, fluorescence polarization; 340,000 tested, 0.078% active;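 active means highest replicate inhibition at or above 60% at 9 µM, even if other replicates fall short; inactive means all replicates below 60% inhibition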;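 further: 0% = neutral control wells and 100% = 4 µM acridine orange control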
CAL PDZ FP-1: CAL PDZ (human) peptide binding inhibition; Q9HD26; purified CAL PDZ, TMR-peptide fluorescence polarization, 1 h; inhibition, % at 24.9 µM; 300,000 tested, 0.92% active;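 active means mean inhibition of at least 30% with at least half of replicates also reaching 30%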;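 further: 0% = DMSO neutral control and 100% = excess unlabeled competitor peptide PRC23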
CAL PDZ FP-2: human CAL PDZ-peptide interaction inhibition | inhibition, % at 20 µM | AID 504414 | purified CAL PDZ, TMR-peptide fluorescence polarization, 1 h | 330,000 tested, 0.02% active | Q9HD26;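 active means highest replicate inhibition of at least 40%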;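 further: plate controls were DMSO neutral control wells for no effect and unlabeled competitor peptide control wells for full effect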
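Control set: unlabelled peptide and DMSO controls / Material: purified CerCALP PDZ construct / Timing: 1 h incubation at room temperature before polarization reading / Doses: 20 µM, one dose / Detection: fluorescence polarization (mP)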
CaV13 FRET inh: Primary screen for inhibitors of IQ motif and Ca2+-dependent inactivation inhibitor domain binding in CACNA1D, Förster resonance energy transfer in living cells, … | AID 743397 | 340,000 tested, 0.098% active | inhibition, % at 12.3 µM | HEK cells, CFP/YFP FRET ICDI-IQ, plate reader, 10 min; percent FRET-ratio fall versus neutral wells;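 active means mean replicate inhibition of at least 30% and at least 1% of replicates passing that level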;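 further: 0% = median of the neutral control wells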
* = called active by the depositor; nt = no result given; + = active, no number; ! = a repeat was not active.

SMILES	Keap1 Nrf2 FP	LANA-H2B inh	C-LANA FP	CAL PDZ FP-1	CAL PDZ FP-2	CaV13 FRET inh
Cc1ccc([N+](=O)[O-])cc1NC1CC(O)C(CO)O1 (centres undefined)	1	nt	0	31*	1	-3
COc1ccc(OCC(=O)N2c3ccc(C)cc3C3CN(C)CCC32)cc1 (centres undefined)	-2	25*	-1	-4	0	-19
Cc1cc(N(C)N)nc(NC(=O)NS(=O)(=O)c2ccccc2Cl)n1	-2	3	-2	0	0	-8
CC(NCc1ccc2c(c1)OCO2)C(=O)NC1CCCCC1 (centres undefined)	1	1	-1	-2	0	-4
COc1cc(OC)cc(C(=O)NNC(=S)NC2CC2)c1	-5	0	-1	57*	0	-5
O=S(=O)(O)c1ccc(N=NNc2ccc(Br)cc2)cc1	1	0	1	52*	-1	-5
COC(=O)N1C[C@H](OC)[C@H]2C[C@@H]1c1ccccc1O2	nt	nt	nt	nt	nt	-9
COc1ccccc1NC(=O)N1CCCC1C(=O)NCc1ccccc1Cl (centres undefined)	1	4	3	0	-2	-4
CC1(C)CC2(CCCN(CC(O)(c3ccccc3)c3ccccc3)C2)CCO1 (centres undefined)	0	5	1	86*	0	-2
FC(F)(F)c1cc(-c2ccccc2)nc(N2CCCCC2)n1	-3	-3	-1	-4	1	-1
Cc1cc(C)c2cc(CN(Cc3ccco3)C(=S)NCC3CCCO3)c(=O)[nH]c2c1 (centres undefined)	-10	20*	-2	nt	-1	-14
Cc1sc2ccccc2[n+]1CC(=O)O	-3	-1	2	0	-3	-2
Cc1oc2c(C)c3oc(=O)c(CCC(=O)NCCN4CCOCC4)c(C)c3cc2c1C	-6	14*	1	-2	0	nt
Cc1cc(C(=O)N2CCCC(N3CCN(c4ccccc4C)CC3)C2)n(C)n1 (centres undefined)	3	4	0	31*	0	-3
COc1ccc(CCNC(=O)c2c(C)nn(CC(C)C)c2Cl)cc1OC	-1	5	-2	-1	-3	-4
COC(=O)C1=C(C)N(Cc2ccccc2C(F)(F)F)C(=NCc2ccccc2)NC1c1cccc(F)c1 (centres undefined)	nt	nt	nt	nt	nt	-3
CCNC(=O)c1ccccc1NC(=O)C1CC(=O)N(C(C)C)C1 (centres undefined)	-2	8	1	62*	3	-21
Cc1cccc(C)c1NC(=O)C(CCc1ccccc1)n1c(=O)c(-c2ccccc2)nc2ccccc21 (centres undefined)	nt	nt	nt	nt	nt	-10
COCCn1c(SCC(=O)NC2CCCCC2)nnc1-c1ccncc1	7	-7	1	-2	0	-2
O=C(O)c1ccc(N/N=C/c2ccc(-c3ccccc3Cl)o2)cc1	0	10	-9	-4	0	+
CCOc1ccc(NC(=O)c2cccc(OC(=S)N3CCC(C)CC3)c2)cc1	-3	1	-5	-3	-1	-7
CC1CCCN(C(=O)COC(=O)/C=C/c2ccc(C(F)(F)F)cc2)C1 (centres undefined)	3	-4	1	72*	-1	-4
COc1ccc(OC)c(-c2nn(-c3ccccc3)cc2C(=O)N2CCc3ccccc3C2)c1	1	+	-1	-6	-1	-3
CCNC(=S)Nc1ccc(Cl)c(C(F)(F)F)c1	0	-4	2	-3	0	-16
O=C(O)c1ccc(N/N=C/c2cc(Br)cs2)cc1	-7	-1	1	36*	1	-5
SMILES	Keap1 Nrf2 FP	LANA-H2B inh	C-LANA FP	CAL PDZ FP-1	CAL PDZ FP-2	CaV13 FRET inh
COCCCNC1=C(Cl)C(=O)c2ccccc2C1=O	0	5	-1	0	0	-5
Cc1ccc(NC(=O)c2noc3c2CCCCC3)cc1	4	8.5*	0	1	0	-4
COc1ccc(NC(=O)c2cc(C3CCCCN3S(=O)(=O)Cc3ccccc3)on2)cn1 (centres undefined)	nt	nt	nt	nt	nt	-4
O=C1c2ccccc2C(=O)N1COc1ccc(S(=O)(=O)N2CCOCC2)cc1[N+](=O)[O-]	-2	-3	-2	50*	-1	-3
CCOC(=O)C1=CCN(S(=O)(=O)c2ccc(Cl)cc2)C1c1cccc(F)c1 (centres undefined)	nt	nt	nt	nt	nt	-3
Cc1ccc(CCN2CC(C(=O)N3CCN(c4ccc(F)cc4)CC3)CC2=O)cc1 (centres undefined)	0	22*	3	1	-1	-7
CCCCn1c(O)c(N=Nc2ccccn2)c2ccccc21	1	-1	-1	2	-3	-5
O=c1c(C(c2ccccc2)c2c(O)sc3ccccc3c2=O)c(O)sc2ccccc12	-1	11*	2	-5	-1	-6
COc1ccc(CNC(=O)COC(=O)CCOc2ccc(C)cc2)cc1	-4	3	0	1	-3	-4
O=C(NCc1ccccc1)C1CCCC1	nt	8	nt	nt	nt	nt
COc1cc(C(=O)NCCC(=O)NC2CCCCC2)cc(OC)c1OC	-1	-4	1	1	-3	-6
O=C(N[C@@H](Cc1cccnc1)C(=O)N1CCC[C@H]1C(=O)NCCc1ccccc1Cl)c1ccccc1	nt	nt	nt	nt	nt	-3
COc1ccc(C(=O)C2CCCN(S(=O)(=O)c3ccc(C(C)=O)cc3)C2)c(C)c1 (centres undefined)	-5	-2	0	-8	-2	-15
Cc1nc(C(=O)Nc2ccc(F)cc2)nn1-c1ccc([N+](=O)[O-])cc1	2	12*	0	-2	0	-3
Cc1cc(C)n(CC(=O)c2cccc([N+](=O)[O-])c2)n1	-1	1	0	36*	-1	0
C[C@@H]1ON(C)[C@H]2C[C@H]3c4[nH]c5c(-c6ccccc6)cccc5c4CCN3C(=O)[C@@H]12	nt	nt	nt	nt	nt	-5
c1ccc(-c2cc(-c3ccc(N4CCOCC4)cc3)nc3ccccc23)cc1	-1	-12	0	37*	-1	-6
CCN1CC=C2C(C#N)=C(N)C(C#N)(C#N)[C@H](c3cccc(OC)c3OC)[C@H]2C1	16*	17	37	-5	nt	-7
CCCCC(=O)NCCc1ccc(OC)cc1	1	0	0	1	0	-2
CCc1cc2c(nc1CC)CCCN2S(=O)(=O)c1ccccc1	nt	nt	nt	nt	nt	-5
O=C(CN1CCN(C(=O)C2CCCO2)CC1)Nc1ccc(Cl)cc1 (centres undefined)	0	0	0	33*	-1	-3
c1ccc(CCCNCCCn2cnc3c(OCc4ccccc4)ncnc32)cc1	1	nt	-3	7	-1	-3
